Positions count from the first letter of the chain named. Calls of active or inactive are those of the source. The rule behind the calls is not given here.
What was measured:
[1] = target: T1, Renin (Macaca fascicularis, UniProt Q6DLS0); assay: Inhibition of renin in cynomolgus monkey plasma after 1 hr by RIA
T1 sequence (Q6DLS0 whole entry): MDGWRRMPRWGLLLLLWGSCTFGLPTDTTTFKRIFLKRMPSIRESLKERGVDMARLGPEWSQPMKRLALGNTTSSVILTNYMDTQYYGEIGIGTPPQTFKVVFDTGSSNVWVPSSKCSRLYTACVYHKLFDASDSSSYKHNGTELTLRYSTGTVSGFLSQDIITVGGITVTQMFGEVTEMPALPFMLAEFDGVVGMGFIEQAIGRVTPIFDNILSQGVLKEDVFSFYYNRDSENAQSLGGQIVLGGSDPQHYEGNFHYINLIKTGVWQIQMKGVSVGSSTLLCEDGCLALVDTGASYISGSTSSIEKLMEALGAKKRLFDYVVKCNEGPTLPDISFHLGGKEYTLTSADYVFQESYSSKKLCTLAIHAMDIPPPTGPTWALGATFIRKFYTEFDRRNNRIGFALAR
Procedure, shortened: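 Pooled mixed-gender EDTA cynomolgus monkey plasma with pH adjusting solution and Inhibitor A, compound in 1% DMSO final, incubated 1 h at 37 °C. Angiotensin I by competitive RIA; uninhibited and 4 °C controls define % inhibition; IC50 from four-parameter fit; ratio is compound IC50 over aliskiren IC50 in same plasma batch; ≥2 replicates.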

[2] = target: T2, Renin (Homo sapiens, UniProt P00797); assay: Inhibition of human recombinant renin using Arg-Glu(EDANS)-Ile-His-Pro-Phe-His-Leu-Val-Ile-His-Thr-Lys (DABCYL)-Arg as substrate incubated for 10 mins prior to substrate addition measured after 90 mins by fluorescence assay
T2 sequence (P00797 whole entry): T1 sequence (Q6DLS0 whole entry) with A68T, L214I, A235S
Procedure, shortened: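 Trypsin-activated recombinant human renin in 50 mM Tris-HCl pH 7.9, 100 mM NaCl, preincubated with compound 10 min at room temperature; FRET substrate Arg-Glu(EDANS)…Lys(DABCYL)-Arg added, 90 min at 37 °C.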

[3] = Cmax in cynomolgus monkey at 3 mg/kg, po by HPLC-MS/MS analysis; assay type: ADME, organism-based, Macaca fascicularis; design: dose 3 mg/kg, route oral; conditions: in vivo
Procedure, shortened: (§1)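 Blood sampled over 24 h, at least 7 time points; plasma levels by HPLC-MS/MS; parameters from non-compartmental analysis of concentration-time curves.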

[4] = AUC (0 to 24 hrs) in cynomolgus monkey at 3 mg/kg, po by HPLC-MS/MS analysis; assay type: ADME, organism-based, Macaca fascicularis; design: time < 24 hr, dose 3 mg/kg, route oral; conditions: plasma; procedure, shortened: as §1
[5] = target: T3, Renin (Macaca fascicularis) (UniProt Q6DLS0); assay: Ratio of compound IC50 to aliskiren IC50 for renin in cynomolgus monkey plasma
T3 sequence (whole entry): T1 sequence (Q6DLS0 whole entry)

[6] = test system: Rattus norvegicus; assay: Cardiotoxicity in Sprague-Dawley rat electrophysiology model assessed as QRS complex abnormalities at 10 mg/kg, iv; assay type: toxicity, organism-based; design: dose 10 mg/kg, route intravenous; conditions: in vivo
Procedure, shortened: (§2)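 Male Sprague-Dawley rats anesthetized with inactin 100 mg/kg ip; surface lead II ECG recorded continuously. Compounds given as iv bolus via right jugular vein catheter after stabilization; QRS complex abnormality scored as no, moderate or severe change; n = 2 at 10 mg/kg.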

[7] = test system: Heart; assay: Cardiotoxicity in anesthetized New Zealand White rabbit heart assessed as prolongation of QTc interval at 10 uM after 20 mins relative to baseline; assay type: toxicity, tissue-based, Oryctolagus cuniculus
Procedure, shortened: (§3)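 Isolated Langendorff-perfused hearts from female NZW rabbits anesthetized with thiopental 30 mg/kg iv; heart excised into chilled Krebs-Henseleit solution. After parameters stabilized, compound perfused at 10, 30 and 100 µM for 20 min; ECG changes expressed as % change from baseline.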

[8] = test system: Heart; assay: Cardiotoxicity in anesthetized New Zealand White rabbit heart assessed as prolongation of QRS width at 30 uM after 20 mins relative to baseline; assay type: toxicity, tissue-based, Oryctolagus cuniculus; procedure, shortened: as §3
[9] = test system: Heart; assay: Cardiotoxicity in anesthetized New Zealand White rabbit heart assessed as prolongation of QTc interval at 30 uM after 20 mins relative to baseline; assay type: toxicity, tissue-based, Oryctolagus cuniculus; procedure, shortened: as §3
[10] = test system: Heart; assay: Cardiotoxicity in anesthetized New Zealand White rabbit heart assessed as prolongation of QRS width at 10 uM after 20 mins relative to baseline; assay type: toxicity, tissue-based, Oryctolagus cuniculus; procedure, shortened: as §3
[11] = test system: Heart; assay: Cardiotoxicity in anesthetized New Zealand White rabbit heart assessed as prolongation of […] at 30 uM after 20 mins relative to baseline; assay type: toxicity, tissue-based, Oryctolagus cuniculus; procedure, shortened: as §3
[12] = test system: Heart; assay: Cardiotoxicity in anesthetized New Zealand White rabbit heart assessed as prolongation of […] at 10 uM after 20 mins relative to baseline; assay type: toxicity, tissue-based, Oryctolagus cuniculus; procedure, shortened: as §3
[13] = test system: Heart; assay: Cardiotoxicity in anesthetized New Zealand White rabbit heart assessed as prolongation of heart rate at 30 uM after 20 mins relative to baseline; assay type: toxicity, tissue-based, Oryctolagus cuniculus; procedure, shortened: as §3
[14] = test system: Heart; assay: Cardiotoxicity in anesthetized New Zealand White rabbit heart assessed as prolongation of heart rate at 10 uM after 20 mins relative to baseline; assay type: toxicity, tissue-based, Oryctolagus cuniculus; procedure, shortened: as §3
[15] = test system: Rattus norvegicus; assay: Cardiotoxicity in Sprague-Dawley rat electrophysiology model assessed as QRS complex abnormalities at 10 mg/kg, iv by ECG analysis; assay type: toxicity, organism-based; design: dose 10 mg/kg, route intravenous; conditions: in vivo; procedure, shortened: as §2
[16] = test system: Rattus norvegicus; assay: Toxicity in Sprague-Dawley rat electrophysiology model assessed as mortality at 3 to 10 mg/kg, iv; assay type: organism-based; design: dose 3-10 mg/kg, route intravenous; conditions: in vivo
[17] = test system: Rattus norvegicus; assay: Cardiotoxicity in iv bolus dosed Sprague-Dawley rat electrophysiology model assessed as QRS complex abnormalities; assay type: toxicity, organism-based; conditions: in vivo; procedure, shortened: as §2
[18] = test system: Cynomolgus monkey; assay: Inhibition of renin in furosemide pretreated cynomolgus monkey assessed as reduction in mean arterial blood pressure at 3 mg/kg, po; assay type: functional, organism-based; design: dose 3 mg/kg; conditions: Macaca fascicularis
Procedure, shortened: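 Conscious freely moving telemetered cynomolgus monkeys (n = 6), furosemide 5 mg/kg/day im for 3 days before dosing; fasted from morning, fed ≥8 h post-dose. Oral 1, 3, 10 mg/kg or 1% methylcellulose, crossover design; arterial pressure recorded from −3 to 24 h; hourly mean MAP; mean ± SEM.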

[19] = test system: Cynomolgus monkey; assay: Inhibition of renin in furosemide pretreated cynomolgus monkey plasma at 3 mg/kg, po; assay type: functional, organism-based; design: dose 3 mg/kg; conditions: Macaca fascicularis
Procedure, shortened: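 Cynomolgus monkeys pretreated with furosemide given single oral dose 1, 3 or 10 mg/kg or vehicle 1% methylcellulose. Venous blood into EDTA-2Na tubes at 1, 2, 4, 8, 24 h, chilled, centrifuged cold, plasma frozen; plasma renin activity by radioimmunoassay.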

[20] = test system: Heart; assay: Cardiotoxicity in anesthetized New Zealand White rabbit heart assessed as ventricular tachycardia and ventricular fibrillation at 30 uM after 20 mins; assay type: toxicity, tissue-based, Oryctolagus cuniculus; procedure, shortened: as §3
[21] = test system: Cynomolgus monkey; assay: Cardiotoxicity in telemetered cynomolgus monkey assessed as ventricular tachycardia at 50 mg/kg, po; assay type: toxicity, organism-based, Macaca fascicularis, Cardiac ventricle; design: dose 50 mg/kg, route oral; conditions: in vivo
[22] = test system: Cynomolgus monkey; assay: Cardiotoxicity in telemetered cynomolgus monkey assessed as ventricular fibrillation at 50 mg/kg, po; assay type: toxicity, organism-based, Macaca fascicularis, Cardiac ventricle; design: dose 50 mg/kg, route oral; conditions: in vivo
[23] = species: Rattus norvegicus; assay: Displacement of [3H]batrachotoxin from sodium channel (site 2) in Wistar rat brain at 10 uM relative to control; assay type: tissue-based
Procedure, shortened: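 Rat brain membranes in modified Tris–HCl buffer, pH 7.4, incubated 1 h at 37 °C with 5 nM [3H]batrachotoxin plus test compound. Nonspecific binding defined with excess veratridine. Binding affinity is expressed as percent inhibition relative to vehicle control.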

[24] = Oral bioavailability in cynomolgus monkey at 3 mg/kg by HPLC-MS/MS analysis; assay type: ADME, organism-based, Macaca fascicularis; conditions: in vivo; procedure, shortened: as §1
[25] = Clearance in cynomolgus monkey at 1 mg/kg, iv by HPLC-MS/MS analysis; assay type: ADME, organism-based, Macaca fascicularis; design: dose 1 mg/kg, route intravenous; conditions: in vivo
[26] = Half life in cynomolgus monkey at 3 mg/kg, po by HPLC-MS/MS analysis; assay type: ADME, organism-based, Macaca fascicularis; design: dose 3 mg/kg, route oral; conditions: in vivo; procedure, shortened: as §1
[27] = Volume of distribution at steady state in cynomolgus monkey at 1 mg/kg, iv by HPLC-MS/MS analysis; assay type: ADME, organism-based, Macaca fascicularis; design: dose 1 mg/kg, route intravenous; conditions: in vivo, read-out: Vdss

Row | SMILES | IC50 [1] | IC50 [2] | Ratio IC50 [5] | Activity [15] | also measured
1 | CC[C@H](C[C@H](O)[C@@H](N)CN1CC(=O)N(c2ccccc2Cl)CC1(C)C)C(=O)NC1C2CC3CC1CC(C(N)=O)(C3)C2.O=C(O)/C=C/C(=O)O (some centres undefined) | 1.2 nM | 1.3 nM | 0.5 |  | Cmax [3]: 19 ng/mL; AUC(0-t) at 24 h [4]: 90 ng·h/mL
2 | CCN(CC)CC(=O)Nc1c(C)cccc1C [LIDOCAINE] |  |  |  |  | Activity [6]: Toxic
3 | CN1CC(=O)N(c2ccccc2Cl)CC1(C)C |  |  |  |  | Activity [6]: Non-toxic
4 | CC[C@H](C[C@H](O)[C@@H](N)CN1CC(=O)N(c2ccccc2Cl)CC1(C)C)C(=O)NCC(C)(C)CO.O=C(O)/C=C/C(=O)O | 5.2 nM | 1.6 nM | 0.8 | Non-toxic | Activity [7]: -2.1%; Activity [8]: 1.7%; Activity [9]: -5.4%; Activity [10]: 3.8%; Activity [11]: 3.4%; Activity [12]: -7.8%; Activity [13]: -4.3%; Activity [14]: -3.5%
5 | CC(C)[C@H](C[C@H](O)[C@@H](N)CN1CC(=O)N(c2ccccc2Cl)CC1(C)C)C(=O)NCC(C)(C)C.O=C(O)/C=C/C(=O)O | 3 nM | 1 nM | 0.5 | Toxic | Activity [16]: Toxic; Activity [17]: Dose-dependent effect; inhibition [18]: Active; inhibition [19]: Active; Activity [20]: Toxic; Activity [21]: Toxic; Activity [22]: Toxic; Activity [23]: 87%; Activity [7]: -1.5%; Activity [10]: 15.6%; Activity [12]: 68.9%; bioavailability [24]: 26.4%; Activity [14]: -4.6%; clearance [25]: 28.4 mL/min/kg; half-life [26]: 15.3 h; Vd [27]: 23.5 L/kg; Cmax [3]: 111 ng/mL; AUC(0-t) at 24 h [4]: 460 ng·h/mL
6 | CC(C)[C@H](C[C@H](O)[C@@H](N)CN1CC(=O)N(c2ccccc2Cl)CC1(C)C)C(=O)Nc1ccc(F)cn1.O=C(O)/C=C/C(=O)O | 3.4 nM | 0.9 nM | 0.5 | Toxic | Activity [20]: Toxic; Activity [7]: 13.5%; Activity [10]: 74.7%; Activity [12]: 64.1%; Activity [14]: -3.7%
7 | CC(C)[C@H](C[C@H](O)[C@@H](N)CN1CC(=O)N(c2ccccc2Cl)CC1(C)C)C(=O)N[C@H]1CC[C@H](O)CC1.O=C(O)/C=C/C(=O)O | 4.3 nM | 1.4 nM | 0.8 | Non-toxic | Cmax [3]: 19 ng/mL; AUC(0-t) at 24 h [4]: 75 ng·h/mL
8 | CC(C)[C@H](C[C@H](O)[C@@H](N)CN1CC(=O)N(c2ccccc2Cl)CC1(C)C)C(=O)Nc1ccc(F)cc1.O=C(O)/C=C/C(=O)O | 7.2 nM | 1.4 nM | 1.2 | Toxic | 
9 | CC[C@H](C[C@H](O)[C@@H](N)CN1CC(=O)N(c2ccccc2Cl)CC1(C)C)C(=O)NCC(CC)(CC)CO.O=C(O)/C=C/C(=O)O | 3 nM | 1 nM | 0.8 | Toxic | 
10 | CC[C@H](C[C@H](O)[C@@H](N)CN1CC(=O)N(c2ccccc2Cl)CC1(C)C)C(=O)Nc1ccc(F)cn1.O=C(O)/C=C/C(=O)O | 2.1 nM | 1 nM | 0.6 | Toxic | 
11 | CC(C)[C@H](C[C@H](O)[C@@H](N)CN1CC(=O)N(c2ccccc2Cl)CC1(C)C)C(=O)NC12CC3CC(CC(O)(C3)C1)C2.O=C(O)/C=C/C(=O)O | 6.5 nM | 2 nM | 0.7 | Toxic | 
12 | Cc1cccc(NC(=O)[C@@H](C[C@H](O)[C@@H](N)CN2CC(=O)N(c3ccccc3Cl)CC2(C)C)C(C)C)n1.O=C(O)/C=C/C(=O)O | 47 nM | 5.6 nM | 7.3 | Toxic | 
13 | CC(C)[C@H](C[C@H](O)[C@@H](N)CN1CC(=O)N(c2cc(F)ccc2Cl)CC1(C)C)C(=O)N[C@H]1C2CC3CC1C[C@](O)(C3)C2.O=C(O)/C=C/C(=O)O | 7.8 nM | 1.9 nM | 0.7 | Non-toxic | 
14 | CC[C@H](C[C@H](O)[C@@H](N)CN1CC(=O)N(c2cc(F)ccc2Cl)CC1(C)C)C(=O)N[C@H]1C2CC3CC1C[C@](O)(C3)C2.O=C(O)/C=C/C(=O)O | 3.6 nM | 1.4 nM | 0.7 | Non-toxic | 
